The values that follow come from ChEMBL document CHEMBL1128478, “Structure-activity relationships of the potent combined endothelin-A/endothelin-B receptor antagonist Ac-DDip16-Leu-Asp-Ile-Ile-Trp21: development of endothelin-B receptor selective antagonists” (J Med Chem, 1995).

SMILES strings stand for the structures. Square brackets hold non-standard residues; d marks the D form. Peptide text beside a SMILES is read from it. * marks the point of attachment. Dip = N[C@H](C(=O)O)C(c1ccccc1)c1ccccc1; Bz = O=C(c1ccccc1)*; Ms = CS(=O)(=O)*

Experiment [1] has as its target T1, Endothelin receptor type B (Rattus norvegicus, UniProt P21451).
T1 sequence (P21451 whole entry): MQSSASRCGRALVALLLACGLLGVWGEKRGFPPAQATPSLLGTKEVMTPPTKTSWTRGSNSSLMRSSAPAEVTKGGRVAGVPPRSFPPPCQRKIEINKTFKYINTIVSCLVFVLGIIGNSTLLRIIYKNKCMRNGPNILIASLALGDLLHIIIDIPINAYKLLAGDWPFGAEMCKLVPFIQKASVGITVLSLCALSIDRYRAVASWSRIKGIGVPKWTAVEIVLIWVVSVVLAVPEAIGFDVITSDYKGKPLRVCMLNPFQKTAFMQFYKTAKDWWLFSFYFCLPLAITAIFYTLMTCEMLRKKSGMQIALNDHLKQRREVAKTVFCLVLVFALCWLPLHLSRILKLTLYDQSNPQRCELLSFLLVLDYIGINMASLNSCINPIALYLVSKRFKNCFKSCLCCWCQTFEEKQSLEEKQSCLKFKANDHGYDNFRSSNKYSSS
The experiment in a line: Binding affinity against endothelin B receptor rat cerebellar membranes.

Experiment [2] is described as follows: Relative affinities against endothelin A receptor (rabbit) and endothelin B receptor (rat). The arrangement: reference not given here.
The target in experiment [3] is T1, Endothelin receptor type B. The experiment in a line: Inhibition of SRTX-6c stimulated arachidonic acid release in CHO cells expressing recombinant rat ET- B receptors.
Experiment [4] addresses T2, Endothelin receptor type B (Homo sapiens, UniProt P24530).
T2 sequence (P24530 whole entry): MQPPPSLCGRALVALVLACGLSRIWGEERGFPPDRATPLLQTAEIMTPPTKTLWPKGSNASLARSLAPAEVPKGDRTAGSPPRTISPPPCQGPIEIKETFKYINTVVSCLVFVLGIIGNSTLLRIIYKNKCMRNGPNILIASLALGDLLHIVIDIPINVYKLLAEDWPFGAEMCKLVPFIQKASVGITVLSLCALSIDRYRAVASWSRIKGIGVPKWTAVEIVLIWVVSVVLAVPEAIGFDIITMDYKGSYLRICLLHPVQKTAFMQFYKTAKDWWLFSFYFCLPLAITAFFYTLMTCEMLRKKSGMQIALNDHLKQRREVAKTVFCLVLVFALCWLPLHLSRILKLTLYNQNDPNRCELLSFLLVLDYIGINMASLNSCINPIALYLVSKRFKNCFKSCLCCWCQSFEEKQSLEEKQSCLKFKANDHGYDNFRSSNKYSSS
Kind of experiment: Binding affinity measured in CHO cells stably transfected with the human endothelin B receptor. Type of experiment: cell-based. Summed up:
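Membranes come from confluent CHO-K1 clones stably expressing human ETB, grown in DME/F12 with 10% FCS and G418 0.5 mg/mL. Specific binding fitted by nonlinear least squares. Triplicate points per IC50.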

Experiment [5] can be described thus: Relative affinities for rat endothelin B receptor and human endothelin B receptor. The arrangement: reference not given here.
Experiment [6] addresses T1, Endothelin receptor type B. The experiment in a line: Inhibition of SRTX-6c stimulated arachidonic acid release in CHO cells expressing rat ET- B receptors.

A word on the IC50: it is the concentration at which inhibition is half-maximal.

For the compound `CC[C@H](C)[C@H](NC(=O)[C@H](CC(=O)O)NC(=O)[C@H](CC(C)C)NC(=O)[C@@H](NS(C)(=O)=O)C(c1ccccc1)c1ccccc1)C(=O)N[C@H](C(=O)N[C@@H](Cc1c[nH]c2ccccc12)C(=O)O)[C@@H](C)CC` (Ms-[Dip]LDIIW-OH), the IC50 was 260 nM in experiment [1] and 1300 nM in experiment [3]. Moreover, the Ratio in experiment [2] was 2.1.

As for `CC[C@H](C)[C@H](NC(=O)[C@H](CC(=O)O)NC(=O)[C@H](CC(C)C)NC(=O)[C@@H](NC(=O)c1ccccc1)C(c1ccccc1)c1ccccc1)C(=O)N[C@H](C(=O)N[C@@H](Cc1c[nH]c2ccccc12)C(=O)O)[C@@H](C)CC` (Bz-[Dip]LDIIW-OH), the figures for the IC50 in experiment [1], in experiment [4] and in experiment [6] were 30 nM, 4400 nM and 290 nM, respectively. The Ratio in experiment [2] amounted to 210; in experiment [5], 147.
